Reference: ChEMBL document CHEMBL1137074, “Novel N-arylpyrazolo[3,2-c]-based ligands for the glucocorticoid receptor: receptor binding and in vivo activity” (J Med Chem, 2004)

Legend:
Mus musculus = assay: Ability to induce mouse macrophage IL-6 assay in peritoneal exudate cells harvested by […] from C57BI/6 mice.; format: functional, cell-based
In short: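 Thioglycolate-elicited peritoneal exudate cells from C57Bl/6 mice, harvested day 3 in PBS/heparin, washed and resuspended at 5.6×10^5 cells/mL in RPMI 1640 with 10% heat-inactivated FCS. Compound (typically 3 μM final) preincubated 1 h at 37 °C, 5% CO2, then LPS or TNF added, 24 h. Supernatant IL-6 read; duplicate wells, three experiments.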

Glucocorticoid receptor [1] = target: T1, Glucocorticoid receptor (Homo sapiens, UniProt P04150); assay: Glucocorticoid induced transactivation of human tyrosine amino transferase in HepG2 cells; format: functional, cell-based
T1 sequence (P04150 whole entry): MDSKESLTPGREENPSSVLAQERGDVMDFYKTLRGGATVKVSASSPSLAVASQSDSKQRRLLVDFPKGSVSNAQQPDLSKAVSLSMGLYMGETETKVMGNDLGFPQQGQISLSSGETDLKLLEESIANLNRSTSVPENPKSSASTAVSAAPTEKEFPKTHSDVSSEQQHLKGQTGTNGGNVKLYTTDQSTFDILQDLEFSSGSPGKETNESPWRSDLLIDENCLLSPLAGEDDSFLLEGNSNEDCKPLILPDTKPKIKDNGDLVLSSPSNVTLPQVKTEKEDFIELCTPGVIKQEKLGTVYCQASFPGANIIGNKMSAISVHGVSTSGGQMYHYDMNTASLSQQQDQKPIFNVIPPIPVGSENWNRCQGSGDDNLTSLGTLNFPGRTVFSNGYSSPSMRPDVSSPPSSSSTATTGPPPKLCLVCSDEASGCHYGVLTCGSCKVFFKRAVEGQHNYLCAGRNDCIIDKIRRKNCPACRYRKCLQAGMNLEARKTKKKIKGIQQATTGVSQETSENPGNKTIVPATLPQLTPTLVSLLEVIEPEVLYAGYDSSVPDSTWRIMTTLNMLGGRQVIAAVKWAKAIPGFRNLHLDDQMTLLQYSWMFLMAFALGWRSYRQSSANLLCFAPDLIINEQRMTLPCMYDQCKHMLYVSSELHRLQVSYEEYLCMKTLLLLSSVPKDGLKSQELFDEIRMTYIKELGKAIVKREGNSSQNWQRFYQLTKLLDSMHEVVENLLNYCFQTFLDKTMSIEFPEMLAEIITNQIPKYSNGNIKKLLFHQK

Glucocorticoid receptor [2] = target: T1, Glucocorticoid receptor; assay: Ability to induce human IL-6 assay in A549 lung carcinoma cell line.; format: functional, cell-based
Glucocorticoid receptor [3] = target: T1, Glucocorticoid receptor; assay: Compound was tested for inhibitory activity towards human glucocorticoid receptor
Glucocorticoid receptor [4] = target: T1, Glucocorticoid receptor; assay: Ability to induce human glutamine synthetase in skeletal muscle cells; format: cell-based
Androgen receptor = target: T2, Androgen receptor (Homo sapiens, UniProt P10275); assay: Binding affinity for human androgen receptor
T2 sequence (P10275 whole entry): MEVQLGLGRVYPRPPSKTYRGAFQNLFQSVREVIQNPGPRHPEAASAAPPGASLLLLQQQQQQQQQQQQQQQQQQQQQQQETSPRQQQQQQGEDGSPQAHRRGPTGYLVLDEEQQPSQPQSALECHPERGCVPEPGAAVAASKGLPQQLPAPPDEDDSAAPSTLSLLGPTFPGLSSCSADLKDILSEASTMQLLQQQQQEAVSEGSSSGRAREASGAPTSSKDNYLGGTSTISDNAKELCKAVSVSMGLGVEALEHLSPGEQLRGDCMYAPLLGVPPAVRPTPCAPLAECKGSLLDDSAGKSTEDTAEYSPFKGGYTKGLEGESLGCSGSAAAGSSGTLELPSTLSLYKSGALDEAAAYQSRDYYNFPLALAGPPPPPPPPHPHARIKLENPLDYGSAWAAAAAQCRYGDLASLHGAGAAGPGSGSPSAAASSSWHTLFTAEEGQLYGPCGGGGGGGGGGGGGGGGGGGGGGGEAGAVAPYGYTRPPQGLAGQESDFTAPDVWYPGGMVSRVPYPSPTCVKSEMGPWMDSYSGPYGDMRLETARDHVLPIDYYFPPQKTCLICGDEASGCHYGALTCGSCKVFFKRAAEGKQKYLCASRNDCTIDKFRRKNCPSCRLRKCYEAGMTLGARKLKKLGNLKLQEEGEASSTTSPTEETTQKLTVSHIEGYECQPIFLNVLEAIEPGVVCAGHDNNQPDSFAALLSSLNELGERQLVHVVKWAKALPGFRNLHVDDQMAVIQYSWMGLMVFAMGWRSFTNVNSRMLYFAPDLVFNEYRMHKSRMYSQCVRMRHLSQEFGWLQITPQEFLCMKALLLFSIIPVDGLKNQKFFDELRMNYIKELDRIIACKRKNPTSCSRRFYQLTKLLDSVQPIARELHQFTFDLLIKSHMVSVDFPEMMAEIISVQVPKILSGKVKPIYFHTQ

Estrogen receptor = target: T3, Estrogen receptor (Homo sapiens, UniProt P03372); assay: Binding affinity for human Estrogen receptor alpha
T3 sequence (P03372 whole entry): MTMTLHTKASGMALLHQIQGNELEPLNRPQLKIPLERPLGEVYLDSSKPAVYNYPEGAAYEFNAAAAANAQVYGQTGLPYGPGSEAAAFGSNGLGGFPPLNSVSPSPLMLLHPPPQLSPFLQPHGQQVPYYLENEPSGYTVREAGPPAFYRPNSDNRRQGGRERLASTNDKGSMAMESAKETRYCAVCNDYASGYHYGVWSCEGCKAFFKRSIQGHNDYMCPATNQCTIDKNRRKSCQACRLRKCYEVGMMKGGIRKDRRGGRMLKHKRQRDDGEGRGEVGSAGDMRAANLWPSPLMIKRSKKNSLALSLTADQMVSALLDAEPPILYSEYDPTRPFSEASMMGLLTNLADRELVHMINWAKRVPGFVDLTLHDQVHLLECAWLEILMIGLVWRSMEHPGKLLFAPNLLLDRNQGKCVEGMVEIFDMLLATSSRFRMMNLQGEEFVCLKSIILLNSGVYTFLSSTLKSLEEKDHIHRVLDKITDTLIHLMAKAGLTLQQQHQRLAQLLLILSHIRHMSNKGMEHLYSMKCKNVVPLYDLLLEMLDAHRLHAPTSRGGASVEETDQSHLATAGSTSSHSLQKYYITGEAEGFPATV

Progesterone receptor = target: T4, Progesterone receptor (Homo sapiens, UniProt P06401); assay: Binding affinity towards human progesterone receptor
T4 sequence (P06401 whole entry): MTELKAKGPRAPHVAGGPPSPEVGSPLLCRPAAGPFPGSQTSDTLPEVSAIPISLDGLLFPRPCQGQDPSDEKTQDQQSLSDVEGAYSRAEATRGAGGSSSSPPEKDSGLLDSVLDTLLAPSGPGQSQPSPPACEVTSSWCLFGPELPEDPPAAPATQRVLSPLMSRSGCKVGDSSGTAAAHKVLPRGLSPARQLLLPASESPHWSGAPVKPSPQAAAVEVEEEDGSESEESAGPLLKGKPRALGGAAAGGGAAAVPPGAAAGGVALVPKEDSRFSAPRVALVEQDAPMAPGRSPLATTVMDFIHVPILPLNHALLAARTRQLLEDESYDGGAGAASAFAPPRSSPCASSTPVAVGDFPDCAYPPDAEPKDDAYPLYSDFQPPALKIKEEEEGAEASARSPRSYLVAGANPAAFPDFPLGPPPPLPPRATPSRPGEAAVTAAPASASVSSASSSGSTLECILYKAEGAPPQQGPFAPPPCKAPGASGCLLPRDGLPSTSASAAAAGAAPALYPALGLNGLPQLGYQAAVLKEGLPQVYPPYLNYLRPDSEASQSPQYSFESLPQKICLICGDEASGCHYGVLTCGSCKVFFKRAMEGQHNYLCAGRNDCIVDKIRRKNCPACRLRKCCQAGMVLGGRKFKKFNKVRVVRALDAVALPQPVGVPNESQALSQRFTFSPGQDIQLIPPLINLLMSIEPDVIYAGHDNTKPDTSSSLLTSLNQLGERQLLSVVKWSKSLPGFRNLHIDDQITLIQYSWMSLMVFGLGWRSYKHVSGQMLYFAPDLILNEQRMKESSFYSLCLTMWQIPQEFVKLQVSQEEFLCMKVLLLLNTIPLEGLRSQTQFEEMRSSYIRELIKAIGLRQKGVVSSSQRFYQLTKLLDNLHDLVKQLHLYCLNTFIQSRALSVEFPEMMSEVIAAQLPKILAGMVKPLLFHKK
In short: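 Receptor homogenates from frozen cell pellets in ice-cold KPO4 buffer (10 mM KPO4, 20 mM molybdate, 1 mM EDTA, 5 mM DTT, protease inhibitors), spun 35 000g 1 h at 4 °C. MR: recombinant baculovirus-expressed rat receptor, 2 nM [3H]aldosterone; PR: T-47D cell protein, 5 nM [3H]progesterone.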

[5] = target: Mineralocorticoid receptor (Rattus norvegicus) (UniProt P22199); assay: Binding affinity for rat mineralocorticoid receptor
Sequence of Mineralocorticoid receptor (Rattus norvegicus) (P22199 whole entry, looked up): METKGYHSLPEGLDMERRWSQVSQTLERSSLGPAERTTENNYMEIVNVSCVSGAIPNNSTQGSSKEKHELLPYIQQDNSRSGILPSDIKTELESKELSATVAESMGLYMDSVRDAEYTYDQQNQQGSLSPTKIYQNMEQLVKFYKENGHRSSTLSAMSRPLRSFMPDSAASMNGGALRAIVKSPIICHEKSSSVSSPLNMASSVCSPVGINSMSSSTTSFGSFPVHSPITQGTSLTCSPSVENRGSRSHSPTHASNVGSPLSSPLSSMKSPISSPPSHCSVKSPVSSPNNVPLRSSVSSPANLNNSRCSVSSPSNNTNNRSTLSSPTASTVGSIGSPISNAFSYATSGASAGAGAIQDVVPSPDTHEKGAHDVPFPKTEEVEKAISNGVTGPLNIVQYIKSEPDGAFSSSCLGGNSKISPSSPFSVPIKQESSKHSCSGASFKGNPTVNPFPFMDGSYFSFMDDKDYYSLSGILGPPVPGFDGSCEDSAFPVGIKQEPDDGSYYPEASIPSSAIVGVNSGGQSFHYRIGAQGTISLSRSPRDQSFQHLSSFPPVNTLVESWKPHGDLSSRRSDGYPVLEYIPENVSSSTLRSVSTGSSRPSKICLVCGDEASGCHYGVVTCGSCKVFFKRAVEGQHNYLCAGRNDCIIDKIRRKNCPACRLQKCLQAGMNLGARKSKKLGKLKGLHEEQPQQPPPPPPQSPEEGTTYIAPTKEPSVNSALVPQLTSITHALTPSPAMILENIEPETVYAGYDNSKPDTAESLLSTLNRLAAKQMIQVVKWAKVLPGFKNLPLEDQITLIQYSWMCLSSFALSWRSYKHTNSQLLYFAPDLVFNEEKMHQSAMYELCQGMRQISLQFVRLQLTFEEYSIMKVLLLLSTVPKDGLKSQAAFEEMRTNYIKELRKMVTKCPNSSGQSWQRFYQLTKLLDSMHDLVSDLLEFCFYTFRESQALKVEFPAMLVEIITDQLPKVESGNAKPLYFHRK

Structure (SMILES) | EC50 (Mus musculus) [nM] | EC50 (Glucocorticoid receptor [2]) [nM] | IC50 (Glucocorticoid receptor [3]) [nM] | IC50 (Androgen receptor) [nM] | IC50 (Estrogen receptor) [nM] | IC50 (Progesterone receptor) [nM] | IC50 [5] [nM] | EC50 (Glucocorticoid receptor [1]) [nM] | EC50 (Glucocorticoid receptor [4]) [nM]
C=CC[C@H](O)[C@H]1CCCC2=Cc3c(cnn3-c3ccc(F)cc3)C[C@@]21C | 36.2 | 9.3 | 3.9 | – | – | – | – | 661 | 66
C[C@]12Cc3cnn(-c4ccc(F)cc4)c3C=C1CCC[C@@H]2[C@](C)(O)c1ccsc1 | 5.2 | 1 | 0.8 | – | – | – | – | 35.6 | 14.2
CC(C)(O)[C@H]1CCCC2=Cc3c(cnn3-c3ccc(F)cc3)C[C@@]21C | 15.1 | 3 | 1.9 | – | – | – | – | 83.5 | 182
C[C@]12Cc3cnn(-c4ccc(F)cc4)c3C=C1CCC[C@@H]2[C@@H](O)CCC1CC1 | 26.3 | 8.6 | 1.5 | – | – | – | – | 332 | 66
CC(C)(C)[C@H](O)[C@H]1CCCC2=Cc3c(cnn3-c3ccc(F)cc3)C[C@@]21C | – | – | 77.3 | – | – | – | – | – | –
CC(C)(C)c1ccc(C[C@H](O)[C@H]2CCCC3=Cc4c(cnn4-c4ccc(F)cc4)C[C@@]32C)cc1 | 86.5 | 24.2 | 16.6 | – | – | – | – | – | –
C[C@]12Cc3cnn(-c4ccc(F)cc4)c3C=C1CCC[C@@H]2[C@@H](O)Cc1ccc(F)cc1 | 3.7 | 3.2 | 2.8 | – | – | – | – | 1000 | 53.7
Cc1cc([C@H](O)[C@H]2CCCC3=Cc4c(cnn4-c4ccc(F)cc4)C[C@@]32C)ccc1F | 54.3 | 10.2 | 6.7 | – | – | – | – | – | –
C[C@]12C=CC(=O)C=C1CCC1[C@@H]2[C@@H](O)C[C@@]2(C)[C@H]1CC[C@]2(O)C(=O)CO (single isomer, unassigned) [PREDNISOLONE] | 5.7 | – | – | – | – | – | – | – | –

Now from value to molecule, other results behind:

EC50 (Mus musculus) [nM] | EC50 (Glucocorticoid receptor [2]) [nM] | IC50 (Glucocorticoid receptor [3]) [nM] | IC50 (Androgen receptor) [nM] | IC50 (Estrogen receptor) [nM] | IC50 (Progesterone receptor) [nM] | IC50 [5] [nM] | Structure (SMILES) | EC50 (Glucocorticoid receptor [1]) [nM] | EC50 (Glucocorticoid receptor [4]) [nM]
179 | 54.2 | 24.9 | – | – | – | – | C[C@]12Cc3cnn(-c4ccc(F)cc4)c3C=C1CCC[C@@H]2[C@@H](O)c1cccc(O)c1 | – | –
57.4 | 2.7 | 7.2 | – | – | – | – | C[C@]12Cc3cnn(-c4ccc(F)cc4)c3C=C1CCC[C@@H]2[C@@H](O)c1ccccc1F | – | –
24.7 | 13.9 | 4.2 | – | – | – | – | C[C@]12Cc3cnn(-c4ccc(F)cc4)c3C=C1CCC[C@@H]2[C@@H](O)Cc1ccccc1 | – | –
20.5 | 31.3 | 7.9 | – | – | – | – | COc1cc([C@H](O)[C@H]2CCCC3=Cc4c(cnn4-c4ccc(F)cc4)C[C@@]32C)ccc1F | – | –
41.5 | 11.4 | 3.4 | – | – | – | – | Cc1ccc(C[C@H](O)[C@H]2CCCC3=Cc4c(cnn4-c4ccc(F)cc4)C[C@@]32C)cc1 | – | –
– | 14.3 | 8.8 | – | – | – | – | C[C@H](O)[C@H]1CCCC2=Cc3c(cnn3-c3ccc(F)cc3)C[C@@]21C | – | –
66.6 | – | 6.3 | – | – | – | – | COc1ccc(C[C@H](O)[C@H]2CCCC3=Cc4c(cnn4-c4ccc(F)cc4)C[C@@]32C)cc1 | – | –
– | – | – | > 5000 | > 5000 | > 1000 | > 5000 | C[C@]12Cc3cnn(-c4ccc(F)cc4)c3C=C1CCC[C@@H]2[C@@H](O)c1ccc(F)cc1 | – | –
60.1 | 1.9 | 9 | – | – | – | – | C[C@]12Cc3cnn(-c4ccc(F)cc4)c3C=C1CCC[C@@H]2[C@@H](O)c1ccc(Cl)cc1 | – | –
77.2 | 19.5 | 9.5 | – | – | – | – | C[C@]12Cc3cnn(-c4ccc(F)cc4)c3C=C1CCC[C@@H]2[C@@H](O)c1ccc(O)cc1 | – | –
